Residue numbers refer to the chain shown, from its start.
Legend:
Conditions in all cases: stereoisomer not certain
OR4K1 R304H = tested on: T1, OR4K1 R304H
T1 sequence (whole entry): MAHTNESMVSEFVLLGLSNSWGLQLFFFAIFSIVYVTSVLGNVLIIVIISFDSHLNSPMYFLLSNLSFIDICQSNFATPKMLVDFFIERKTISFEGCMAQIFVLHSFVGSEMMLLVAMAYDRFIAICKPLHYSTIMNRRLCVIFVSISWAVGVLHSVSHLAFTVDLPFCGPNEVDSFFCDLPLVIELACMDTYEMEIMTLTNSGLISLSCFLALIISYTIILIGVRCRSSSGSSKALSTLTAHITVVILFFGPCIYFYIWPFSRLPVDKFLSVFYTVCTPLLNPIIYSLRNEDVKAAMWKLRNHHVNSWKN
How it was run: (§1)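 Whether a receptor–molecule pair is responsive (active) rests on the original authors' judgment that its measured signal was statistically different from baseline. Pairs without that judgment are non-responsive (inactive). Sources used varied assay methods, commonly transient luciferase assays in mammalian cell lines.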

OR4K13 (Homo sapiens) = molecular target: T2, OR4K13 (Homo sapiens) (UniProt Q8NH42)
T2 sequence (whole entry): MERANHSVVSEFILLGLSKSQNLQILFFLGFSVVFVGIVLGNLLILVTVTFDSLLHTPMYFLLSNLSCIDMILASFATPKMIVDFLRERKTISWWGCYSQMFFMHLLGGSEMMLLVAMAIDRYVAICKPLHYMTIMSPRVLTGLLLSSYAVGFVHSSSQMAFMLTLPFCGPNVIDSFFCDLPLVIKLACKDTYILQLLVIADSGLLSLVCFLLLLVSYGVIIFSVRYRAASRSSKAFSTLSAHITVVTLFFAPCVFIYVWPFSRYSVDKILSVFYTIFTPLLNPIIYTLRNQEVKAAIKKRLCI
How it was run: as §1

OR4K14 (Homo sapiens) = molecular target: T3, OR4K14 (Homo sapiens) (UniProt Q8NGD5)
T3 sequence (whole entry): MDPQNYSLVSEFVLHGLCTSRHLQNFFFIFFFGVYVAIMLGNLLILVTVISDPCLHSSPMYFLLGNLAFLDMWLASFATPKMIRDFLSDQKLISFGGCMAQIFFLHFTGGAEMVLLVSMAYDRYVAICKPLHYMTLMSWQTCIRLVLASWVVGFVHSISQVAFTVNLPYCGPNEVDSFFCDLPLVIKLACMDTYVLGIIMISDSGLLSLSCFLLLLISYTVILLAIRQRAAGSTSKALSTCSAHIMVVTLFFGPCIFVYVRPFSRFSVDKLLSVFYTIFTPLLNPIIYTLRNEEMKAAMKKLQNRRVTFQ
How it was run: as §1

OR4K2 (Homo sapiens) = molecular target: T4, OR4K2 (Homo sapiens) (UniProt Q8NGD2)
T4 sequence (whole entry): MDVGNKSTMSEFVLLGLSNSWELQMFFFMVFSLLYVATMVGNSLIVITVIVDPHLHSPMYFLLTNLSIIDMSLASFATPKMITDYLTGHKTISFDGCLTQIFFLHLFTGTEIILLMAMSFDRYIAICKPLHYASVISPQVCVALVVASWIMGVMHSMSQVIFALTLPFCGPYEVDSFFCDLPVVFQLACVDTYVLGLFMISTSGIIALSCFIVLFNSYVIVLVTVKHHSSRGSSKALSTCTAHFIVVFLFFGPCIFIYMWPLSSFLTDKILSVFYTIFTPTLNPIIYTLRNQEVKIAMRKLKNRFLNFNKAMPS
How it was run: as §1

OR4K2 = tested on: T5, OR4K2
T5 sequence (whole entry): T4 sequence (whole entry) with N307I
How it was run: as §1

OR4K5 (Homo sapiens) = molecular target: T6, OR4K5 (Homo sapiens) (UniProt Q8NGD3)
T6 sequence (whole entry): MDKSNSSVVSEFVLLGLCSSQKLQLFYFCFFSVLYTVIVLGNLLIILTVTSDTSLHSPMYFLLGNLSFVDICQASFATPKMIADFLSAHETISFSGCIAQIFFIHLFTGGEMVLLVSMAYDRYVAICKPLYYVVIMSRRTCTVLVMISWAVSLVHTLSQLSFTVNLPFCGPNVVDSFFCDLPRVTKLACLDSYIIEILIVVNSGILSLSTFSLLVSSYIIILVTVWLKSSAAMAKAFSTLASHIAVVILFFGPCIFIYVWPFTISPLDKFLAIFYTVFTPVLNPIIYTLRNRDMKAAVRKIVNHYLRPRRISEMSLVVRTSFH
How it was run: as §1

OR4KF = tested on: T7, OR4KF
T7 sequence (whole entry): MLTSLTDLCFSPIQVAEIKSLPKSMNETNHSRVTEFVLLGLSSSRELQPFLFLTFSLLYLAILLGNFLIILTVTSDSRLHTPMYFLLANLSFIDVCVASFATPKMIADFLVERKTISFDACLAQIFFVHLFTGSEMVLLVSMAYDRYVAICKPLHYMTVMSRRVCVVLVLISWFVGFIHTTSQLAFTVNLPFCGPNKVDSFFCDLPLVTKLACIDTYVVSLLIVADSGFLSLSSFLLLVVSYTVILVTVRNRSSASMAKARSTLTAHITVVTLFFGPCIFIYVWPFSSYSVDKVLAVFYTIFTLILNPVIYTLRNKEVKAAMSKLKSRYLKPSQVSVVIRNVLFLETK
How it was run: as §1

OR4KH = tested on: T8, OR4KH
T8 sequence (whole entry): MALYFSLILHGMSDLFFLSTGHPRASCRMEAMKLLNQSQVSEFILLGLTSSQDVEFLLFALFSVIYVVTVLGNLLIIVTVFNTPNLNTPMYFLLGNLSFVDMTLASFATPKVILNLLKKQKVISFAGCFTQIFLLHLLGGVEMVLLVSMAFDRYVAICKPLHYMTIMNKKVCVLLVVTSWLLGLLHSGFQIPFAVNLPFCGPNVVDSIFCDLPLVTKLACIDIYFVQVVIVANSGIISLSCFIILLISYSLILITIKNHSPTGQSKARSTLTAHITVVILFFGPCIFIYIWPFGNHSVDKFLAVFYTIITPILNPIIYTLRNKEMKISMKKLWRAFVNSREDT
How it was run: as §1

OR4L1 (Homo sapiens) = molecular target: T9, OR4L1 (Homo sapiens) (UniProt Q8NH43)
T9 sequence (whole entry): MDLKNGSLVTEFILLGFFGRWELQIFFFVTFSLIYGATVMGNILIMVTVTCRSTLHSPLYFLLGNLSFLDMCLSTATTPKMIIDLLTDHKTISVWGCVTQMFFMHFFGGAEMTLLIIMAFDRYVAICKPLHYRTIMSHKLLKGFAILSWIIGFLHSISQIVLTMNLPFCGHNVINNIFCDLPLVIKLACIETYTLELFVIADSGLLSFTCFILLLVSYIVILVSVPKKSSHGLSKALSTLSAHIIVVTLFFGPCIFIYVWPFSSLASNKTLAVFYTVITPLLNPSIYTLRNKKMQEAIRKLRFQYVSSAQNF
How it was run: as §1

OR4L1 = tested on: T10, OR4L1
T10 sequence (whole entry): T9 sequence (whole entry) with R52S
How it was run: as §1

OR4M1 (Homo sapiens) = molecular target: T11, OR4M1 (Homo sapiens) (UniProt Q8NGD0)
T11 sequence (whole entry): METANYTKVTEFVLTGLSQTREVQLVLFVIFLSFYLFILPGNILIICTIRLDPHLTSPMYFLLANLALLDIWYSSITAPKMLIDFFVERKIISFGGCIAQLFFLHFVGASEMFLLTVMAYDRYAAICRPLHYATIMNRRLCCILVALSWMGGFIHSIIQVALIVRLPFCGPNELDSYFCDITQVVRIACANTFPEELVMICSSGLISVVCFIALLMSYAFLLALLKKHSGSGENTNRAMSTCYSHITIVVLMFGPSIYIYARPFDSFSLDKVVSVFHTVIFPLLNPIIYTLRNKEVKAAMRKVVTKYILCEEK
How it was run: as §1

OR4M1 H277N V279L L284H = tested on: T12, OR4M1 H277N V279L L284H
T12 sequence (whole entry): T11 sequence (whole entry) with H277N, V279L, L284H
How it was run: as §1

OR4M2 (Homo sapiens) = molecular target: T13, OR4M2 (Homo sapiens) (UniProt Q8NGB6)
T13 sequence (whole entry): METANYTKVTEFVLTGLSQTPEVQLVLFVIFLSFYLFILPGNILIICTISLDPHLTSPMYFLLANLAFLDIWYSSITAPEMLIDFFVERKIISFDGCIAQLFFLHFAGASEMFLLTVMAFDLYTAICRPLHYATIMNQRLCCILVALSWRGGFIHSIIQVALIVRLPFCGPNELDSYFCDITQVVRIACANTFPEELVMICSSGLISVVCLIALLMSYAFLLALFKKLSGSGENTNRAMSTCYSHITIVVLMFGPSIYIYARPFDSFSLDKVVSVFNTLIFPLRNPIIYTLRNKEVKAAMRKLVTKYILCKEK
How it was run: as §1

OR4N2 (Homo sapiens) = molecular target: T14, OR4N2 (Homo sapiens) (UniProt Q8NGD1)
T14 sequence (whole entry): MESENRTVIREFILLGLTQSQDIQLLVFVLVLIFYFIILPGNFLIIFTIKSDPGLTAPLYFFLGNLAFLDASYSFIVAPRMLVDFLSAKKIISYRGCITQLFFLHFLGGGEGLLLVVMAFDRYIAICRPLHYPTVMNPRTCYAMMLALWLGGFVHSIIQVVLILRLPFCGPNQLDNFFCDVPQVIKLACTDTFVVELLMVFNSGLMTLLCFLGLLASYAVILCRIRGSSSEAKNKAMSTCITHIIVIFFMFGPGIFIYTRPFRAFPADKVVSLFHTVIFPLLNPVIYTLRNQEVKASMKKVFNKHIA
How it was run: as §1

OR4N2 A57V I76T = tested on: T15, OR4N2 A57V I76T
T15 sequence (whole entry): T14 sequence (whole entry) with A57V, I76T
How it was run: as §1

OR4N2 R260C F279L R290H = tested on: T16, OR4N2 R260C F279L R290H
T16 sequence (whole entry): T14 sequence (whole entry) with R260C, F279L, R290H
How it was run: as §1

OR4K15 (Homo sapiens) = molecular target: T17, OR4K15 (Homo sapiens) (UniProt Q8NH41)
T17 sequence (whole entry): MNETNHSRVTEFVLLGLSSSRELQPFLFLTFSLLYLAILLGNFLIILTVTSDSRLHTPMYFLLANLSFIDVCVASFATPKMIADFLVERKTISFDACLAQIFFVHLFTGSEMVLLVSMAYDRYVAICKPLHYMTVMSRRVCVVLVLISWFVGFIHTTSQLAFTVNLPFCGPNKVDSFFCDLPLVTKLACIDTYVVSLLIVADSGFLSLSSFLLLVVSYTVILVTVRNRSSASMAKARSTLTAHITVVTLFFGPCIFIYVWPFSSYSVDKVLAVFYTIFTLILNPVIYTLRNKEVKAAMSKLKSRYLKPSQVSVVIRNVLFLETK
How it was run: as §1

OR4K17 (Homo sapiens) = molecular target: T18, OR4K17 (Homo sapiens) (UniProt Q8NGC6)
T18 sequence (whole entry): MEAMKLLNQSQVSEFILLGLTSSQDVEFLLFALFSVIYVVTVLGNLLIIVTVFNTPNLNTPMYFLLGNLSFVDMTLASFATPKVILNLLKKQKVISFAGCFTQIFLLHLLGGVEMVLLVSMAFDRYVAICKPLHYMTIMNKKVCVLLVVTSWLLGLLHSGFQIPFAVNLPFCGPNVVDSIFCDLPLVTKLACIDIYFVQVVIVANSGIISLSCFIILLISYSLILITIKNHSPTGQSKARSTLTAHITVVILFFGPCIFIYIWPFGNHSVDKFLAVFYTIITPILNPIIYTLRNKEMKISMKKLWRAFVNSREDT
How it was run: as §1

OR4K3 (Homo sapiens) = OR4K3 (Homo sapiens) (UniProt Q96R72)
Sequence of OR4K3 (Homo sapiens) (Q96R72 whole entry): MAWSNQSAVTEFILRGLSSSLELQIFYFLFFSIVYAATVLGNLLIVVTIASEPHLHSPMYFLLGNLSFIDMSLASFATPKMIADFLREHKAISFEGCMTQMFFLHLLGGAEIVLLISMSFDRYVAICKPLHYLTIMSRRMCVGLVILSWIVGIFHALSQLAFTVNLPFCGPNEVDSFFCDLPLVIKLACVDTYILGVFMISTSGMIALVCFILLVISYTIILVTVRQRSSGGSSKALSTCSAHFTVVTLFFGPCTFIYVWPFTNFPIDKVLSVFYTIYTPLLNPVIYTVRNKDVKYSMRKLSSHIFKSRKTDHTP
How it was run: as §1

OR4M2B (Homo sapiens) = OR4M2B (Homo sapiens) (UniProt A0A0X1KG70)
Sequence of OR4M2B (Homo sapiens) (A0A0X1KG70 whole entry): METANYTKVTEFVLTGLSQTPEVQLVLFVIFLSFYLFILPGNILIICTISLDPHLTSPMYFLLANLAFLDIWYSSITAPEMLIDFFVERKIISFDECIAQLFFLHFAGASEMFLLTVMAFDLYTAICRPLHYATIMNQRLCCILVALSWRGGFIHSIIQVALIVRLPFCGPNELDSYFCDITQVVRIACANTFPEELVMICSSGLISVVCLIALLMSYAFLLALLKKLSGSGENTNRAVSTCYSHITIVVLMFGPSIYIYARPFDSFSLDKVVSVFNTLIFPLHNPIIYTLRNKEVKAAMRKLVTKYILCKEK
How it was run: as §1

Measured: odorant receptor agonist call;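 note: active if original authors judged signal statistically different from baseline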

CC1=NC(C)C(C)S1 (stereo unspecified)
not listed: OR4K15 (Homo sapiens) | OR4K17 (Homo sapiens) | OR4K3 (Homo sapiens) | OR4M2B (Homo sapiens)
inactive: all other assays above

CCCCCC(S)C(C)CO (stereo unspecified)
inactive: OR4K13 (Homo sapiens) | OR4K14 (Homo sapiens) | OR4K15 (Homo sapiens) | OR4K17 (Homo sapiens) | OR4K2 (Homo sapiens) | OR4K5 (Homo sapiens) | OR4L1 (Homo sapiens) | OR4M1 (Homo sapiens) | OR4M2 (Homo sapiens) | OR4N2 (Homo sapiens)

CC1CCCCCCCCCCCCC(=O)C1 (stereo unspecified)
not listed: OR4K1 R304H | OR4K2 | OR4KF | OR4KH | OR4L1 | OR4M1 H277N V279L L284H | OR4N2 A57V I76T | OR4N2 R260C F279L R290H
inactive: all other assays above

CCCCCCC=CCCC=O
not listed: OR4KF | OR4KH | OR4K3 (Homo sapiens) | OR4M2B (Homo sapiens)
inactive: all other assays above

CC(CO)CS (stereo unspecified)
inactive: OR4K13 (Homo sapiens) | OR4K14 (Homo sapiens) | OR4K15 (Homo sapiens) | OR4K17 (Homo sapiens) | OR4K2 (Homo sapiens) | OR4K5 (Homo sapiens) | OR4L1 (Homo sapiens) | OR4M1 (Homo sapiens) | OR4M2 (Homo sapiens) | OR4N2 (Homo sapiens)

CC1=C(O)C(=O)C(C)O1 (stereo unspecified)
not listed: OR4K15 (Homo sapiens) | OR4K17 (Homo sapiens) | OR4K3 (Homo sapiens) | OR4M2B (Homo sapiens)
inactive: all other assays above

Cc1cnc(C)c(C)n1
not listed: OR4K15 (Homo sapiens) | OR4K17 (Homo sapiens) | OR4K3 (Homo sapiens) | OR4M2B (Homo sapiens)
inactive: all other assays above

Source: the M2OR odorant receptor database
